Where two headings read alike, the source gives them in different places.
Columns and labels:
[1] = molecular target: Recombinant M. tuberculosis MbtI (Mycobacterium tuberculosis, UniProt P9WFX1); test: biochemical; settings: for remaining activity at 100 µM: pH 7.5, read-out: Residual activity at 100 µM (%)
Cell viability assay = type: cell-based; settings: human, MRC5 human fibroblast lung cells
Outline: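 MRC5 human lung fibroblasts were kept at 37 °C in humidified 5% CO2 and seeded in 96-well plates. The next day, vehicle or test compound was added at 200 to 0.01 µM.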

Sequence of Recombinant M. tuberculosis MbtI (P9WFX1 whole entry): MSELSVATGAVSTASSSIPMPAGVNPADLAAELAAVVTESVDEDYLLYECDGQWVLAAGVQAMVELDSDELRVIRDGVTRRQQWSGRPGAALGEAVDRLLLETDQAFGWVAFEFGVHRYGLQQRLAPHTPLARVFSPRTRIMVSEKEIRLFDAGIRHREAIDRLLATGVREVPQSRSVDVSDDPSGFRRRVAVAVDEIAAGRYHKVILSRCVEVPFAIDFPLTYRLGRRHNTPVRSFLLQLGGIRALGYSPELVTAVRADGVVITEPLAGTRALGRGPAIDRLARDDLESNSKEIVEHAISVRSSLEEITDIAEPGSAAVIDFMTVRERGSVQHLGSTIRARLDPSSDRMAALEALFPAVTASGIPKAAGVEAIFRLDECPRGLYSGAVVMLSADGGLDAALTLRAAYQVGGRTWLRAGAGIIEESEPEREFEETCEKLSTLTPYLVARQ

## O=C(O)c1ccc(-c2ccc(C(F)(F)F)cc2F)o1 [1b]
[1]
  IC50: 27.6 ± 7.3 µM
  remaining activity at 100 µM: 6.1 ± 1.1%

## O=C(O)c1ccc(-c2ccc(C(F)(F)F)cc2Br)o1 [1c]
[1]
  remaining activity at 100 µM: 38 ± 3.7%

## O=C(O)c1ccc(-c2ccc(C(F)(F)F)cc2O)o1 [1d]
[1]
  IC50: 35.9 ± 10.3 µM
  remaining activity at 100 µM: 16.8 ± 2.7%

## Cc1cc(C(F)(F)F)ccc1-c1ccc(C(=O)O)o1 [1e]
[1]
  IC50: 31.5 ± 9.6 µM
  remaining activity at 100 µM: 19.3 ± 2.2%

## Nc1cc(C(F)(F)F)ccc1-c1ccc(C(=O)O)o1 [1f]
[1]
  IC50: 34.6 ± 10.9 µM
  remaining activity at 100 µM: 13.1 ± 2.4%

## N#Cc1cc(C(F)(F)F)ccc1-c1ccc(C(=O)O)o1 [1g, 5-(2-cyano-4-(trifluoromethyl)phenyl)furan-2-carboxylic acid]
[1]
  IC50: 18.5 ± 3.2 µM
  remaining activity at 100 µM: 5.7 ± 1.5%

## O=C(O)c1ccc(-c2ccc([N+](=O)[O-])cc2Br)o1 [1j]
[1]
  remaining activity at 100 µM: 32.1 ± 2.4%

## O=C(O)c1ccc(-c2ccc([N+](=O)[O-])cc2F)o1 [1k]
[1]
  remaining activity at 100 µM: 26.4 ± 4.8%

## O=C(O)c1ccc(-c2ccc([N+](=O)[O-])cc2O)o1 [1l]
[1]
  IC50: 29.8 ± 4.2 µM
  remaining activity at 100 µM: 13.9 ± 4%

## Cc1cc([N+](=O)[O-])ccc1-c1ccc(C(=O)O)o1 [1m]
[1]
  IC50: 28.5 ± 1.5 µM
  remaining activity at 100 µM: 13.2 ± 5.8%

## Nc1cc([N+](=O)[O-])ccc1-c1ccc(C(=O)O)o1 [1n]
[1]
  IC50: 24.2 ± 5.4 µM
  remaining activity at 100 µM: 13.5 ± 3.8%

## N#Cc1cc([N+](=O)[O-])ccc1-c1ccc(C(=O)O)o1 [1o, 5-(2-cyano-4-nitro-phenyl)furan-2-carboxylate]
[1]; compound at 100 µM, 50 µM chorismic acid, 37 °C, pH 7.5
  Residual activity at 100 µM (%): 5.0 ± 1.9%
[1]; read-out: MbtI IC50
  IC50: 24.4 ± 5.9 µM

## O=C(O)c1ccc(-c2ccc([N+](=O)[O-])cc2C(F)(F)F)o1 [1p]
Cell viability assay
  IC50 at 96 h: > 100 µM
[1]
  remaining activity at 100 µM: 25.1 ± 3.7%
